ChEMBL document CHEMBL5649170, “Sustained microglial depletion with CSF1R inhibitor impairs parenchymal plaque development in an Alzheimer's disease model” (Nat Commun, 2019)
Activity calls are given as the source filed them. No cut-off for these calls is given here.

Legend:
[1] = Effect on Clec7a gene expression in wild type mouse thalamus at 1200 ppm administered as rodent chow starting from 1.5 months and measured after 7 months by RNA-Seq analysis (reference value: 0.095 to 0.586 RPKM); format: functional; conditions: route po, time 5.5 months, 4015 h
Method in brief: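 WT and 5xFAD mice were treated with 1200 ppm PLX5622 chow or control chow from 1.5 to 7 months of age. Brains were microdissected into cortex, hippocampus and thalamus, and RNA was extracted from tissue powder. Whole-transcriptome RNA-Seq libraries were sequenced, with n = 4 per group per region (48 samples).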

[2] = biological target: Tyrosine-protein kinase FRK (Homo sapiens, UniProt P42685); assay: Inhibition of FRK (unknown origin)
Tyrosine-protein kinase FRK, sequence (P42685 whole entry): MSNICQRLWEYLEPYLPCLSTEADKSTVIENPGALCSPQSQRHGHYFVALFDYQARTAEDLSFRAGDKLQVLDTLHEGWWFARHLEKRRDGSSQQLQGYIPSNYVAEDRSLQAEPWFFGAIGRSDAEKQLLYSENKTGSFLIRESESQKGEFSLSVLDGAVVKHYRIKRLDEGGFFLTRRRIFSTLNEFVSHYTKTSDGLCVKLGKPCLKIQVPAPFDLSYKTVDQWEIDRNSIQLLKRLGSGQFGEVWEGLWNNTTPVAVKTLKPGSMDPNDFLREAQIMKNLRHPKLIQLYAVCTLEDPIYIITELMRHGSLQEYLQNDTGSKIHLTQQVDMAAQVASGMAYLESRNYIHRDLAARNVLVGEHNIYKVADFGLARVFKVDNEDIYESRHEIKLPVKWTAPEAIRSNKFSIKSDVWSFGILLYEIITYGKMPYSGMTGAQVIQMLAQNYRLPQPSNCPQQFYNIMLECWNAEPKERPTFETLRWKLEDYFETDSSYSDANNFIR

[3] = Volume of distribution at steady state in female rat at 1.13 mg/kg, iv administered as single dose; format: ADME, organism-based; conditions: in vivo, read-out: Vdss
[4] = biological target: Proto-oncogene tyrosine-protein kinase receptor Ret (Homo sapiens, UniProt P07949, Y791F); assay: Inhibition of RET Y791F mutant (unknown origin)
Proto-oncogene tyrosine-protein kinase receptor Ret, sequence (P07949 29-1114 Y791F limits assumed): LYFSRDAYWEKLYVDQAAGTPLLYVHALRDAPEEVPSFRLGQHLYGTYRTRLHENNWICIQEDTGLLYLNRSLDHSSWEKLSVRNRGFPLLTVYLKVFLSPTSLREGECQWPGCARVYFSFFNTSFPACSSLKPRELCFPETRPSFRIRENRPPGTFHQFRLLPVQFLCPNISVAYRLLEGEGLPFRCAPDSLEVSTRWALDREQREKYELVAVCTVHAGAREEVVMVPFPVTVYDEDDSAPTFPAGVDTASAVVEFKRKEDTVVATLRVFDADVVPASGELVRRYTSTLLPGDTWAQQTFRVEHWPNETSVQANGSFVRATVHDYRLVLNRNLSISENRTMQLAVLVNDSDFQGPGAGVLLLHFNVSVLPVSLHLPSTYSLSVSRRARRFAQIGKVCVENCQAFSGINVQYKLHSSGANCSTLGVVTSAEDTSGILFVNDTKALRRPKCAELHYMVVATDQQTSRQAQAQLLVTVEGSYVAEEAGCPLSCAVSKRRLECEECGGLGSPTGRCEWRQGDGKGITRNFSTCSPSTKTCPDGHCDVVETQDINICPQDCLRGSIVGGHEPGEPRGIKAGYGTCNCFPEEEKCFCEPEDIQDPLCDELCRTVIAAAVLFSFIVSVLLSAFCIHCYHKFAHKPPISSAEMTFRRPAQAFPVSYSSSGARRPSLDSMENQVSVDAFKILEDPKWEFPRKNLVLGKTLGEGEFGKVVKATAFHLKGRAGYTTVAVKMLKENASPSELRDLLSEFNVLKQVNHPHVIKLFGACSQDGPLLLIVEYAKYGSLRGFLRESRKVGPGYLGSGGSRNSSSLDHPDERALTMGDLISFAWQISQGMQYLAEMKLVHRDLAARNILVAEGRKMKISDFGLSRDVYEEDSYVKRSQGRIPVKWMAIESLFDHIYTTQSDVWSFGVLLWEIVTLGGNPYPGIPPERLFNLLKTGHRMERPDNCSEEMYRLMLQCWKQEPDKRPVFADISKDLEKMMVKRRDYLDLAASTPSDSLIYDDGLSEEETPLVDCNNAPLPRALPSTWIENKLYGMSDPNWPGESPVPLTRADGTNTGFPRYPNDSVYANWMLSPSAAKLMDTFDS

[5] = biological target: Casein kinase I isoform gamma-3 (Homo sapiens, UniProt Q9Y6M4); assay: Inhibition of CSNK1G3 (unknown origin)
Casein kinase I isoform gamma-3, sequence (Q9Y6M4 whole entry, canonical isoform): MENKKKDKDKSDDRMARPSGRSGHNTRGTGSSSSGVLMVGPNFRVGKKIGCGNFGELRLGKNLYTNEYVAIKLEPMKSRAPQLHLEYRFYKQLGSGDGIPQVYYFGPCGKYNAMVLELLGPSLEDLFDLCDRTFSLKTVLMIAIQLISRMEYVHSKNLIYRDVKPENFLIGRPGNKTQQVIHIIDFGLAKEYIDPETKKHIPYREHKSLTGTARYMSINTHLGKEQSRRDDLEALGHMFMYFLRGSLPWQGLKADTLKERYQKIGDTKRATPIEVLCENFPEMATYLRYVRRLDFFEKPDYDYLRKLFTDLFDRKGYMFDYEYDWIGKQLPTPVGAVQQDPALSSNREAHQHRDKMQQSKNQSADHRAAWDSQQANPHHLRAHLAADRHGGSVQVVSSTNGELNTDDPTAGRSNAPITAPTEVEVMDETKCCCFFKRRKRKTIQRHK

[6] = AUC (0 to infinity) in mouse at 1.92 mg/kg, iv administered as single dose; format: ADME, organism-based; conditions: in vivo
[7] = Toxicity in wildtype mouse assessed as time spent in center zone at 1200 ppm administered as rodent chow for 10 to 24 weeks by Open field test (reference value: 32.4 to 76.1 sec); conditions: in vivo, po, time 10-24 weeks
[8] = biological target: MAP/microtubule affinity-regulating kinase 4 (Homo sapiens, UniProt Q96L34); assay: Inhibition of MARK4 (unknown origin)
Mus musculus [9] = assay: Antialzheimer activity in 5XFAD mouse assessed as microglial elimination in thalamus by measuring reduction in Thio-S positive plaques at 1200 ppm administered as rodent chow for 14 weeks by Thio-S staining based confocal microscopic analysis; format: functional, organism-based; conditions: route po
Mus musculus [10] = assay: Antialzheimer activity in 5XFAD mouse assessed as number of GFAP positive cells per FOV at 1200 ppm administered as rodent chow starting from 1.5 months to 4 months followed by compound removal and measured after 1 month by immunolabeling based confocal microscopic analysis (reference value: 20 to 71); format: functional; conditions: route po, time 2.5 months, 1825 h
[11] = biological target: Serine/threonine-protein kinase Sgk3 (Homo sapiens, UniProt Q96BR1); assay: Inhibition of SGKL (unknown origin)
[12] = AUC (0 to infinity) in dog at 45 mg/kg, po administered as single dose via gavage; format: ADME, organism-based, Canis lupus familiaris; conditions: in vivo
[13] = biological target: Hepatocyte growth factor receptor (Homo sapiens, UniProt P08581); assay: Inhibition of MET (unknown origin)
[14] = biological target: Serine/threonine-protein kinase pim-1 (Homo sapiens, UniProt P11309); assay: Inhibition of PIM1 (unknown origin)
[15] = Effect on Spi1 gene expression in 5XFAD mouse thalamus at 1200 ppm administered as rodent chow starting from 1.5 months and measured after 7 months by RNA-Seq analysis (reference value: 2.107 to 3.285 RPKM); format: functional; conditions: route po, time 5.5 months, 4015 h
Mus musculus [16] = assay: Effect on APP processing pathway in 5XFAD mouse assessed as PS1 protein signal intensity in cortex at 1200 ppm administered as rodent starting from 1.5 months and measured after 7 months (reference value: 64.603 to 143.235 %); format: functional; conditions: route po, time 5.5 months, 4015 h
[17] = Effect on Itgax gene expression in 5XFAD mouse cortex at 1200 ppm administered as rodent chow starting from 1.5 months and measured after 7 months by RNA-Seq analysis (reference value: 1.746 to 3.999 RPKM); format: functional; conditions: route po, time 5.5 months, 4015 h
[18] = biological target: MAP kinase-activated protein kinase 5 (Homo sapiens, UniProt Q8IW41); assay: Inhibition of MAPKAPK5 (unknown origin)
[19] = biological target: Serine/threonine-protein kinase PLK2 (Homo sapiens, UniProt Q9NYY3); assay: Inhibition of PLK2 (unknown origin)
Serine/threonine-protein kinase PLK2, sequence (Q9NYY3 whole entry): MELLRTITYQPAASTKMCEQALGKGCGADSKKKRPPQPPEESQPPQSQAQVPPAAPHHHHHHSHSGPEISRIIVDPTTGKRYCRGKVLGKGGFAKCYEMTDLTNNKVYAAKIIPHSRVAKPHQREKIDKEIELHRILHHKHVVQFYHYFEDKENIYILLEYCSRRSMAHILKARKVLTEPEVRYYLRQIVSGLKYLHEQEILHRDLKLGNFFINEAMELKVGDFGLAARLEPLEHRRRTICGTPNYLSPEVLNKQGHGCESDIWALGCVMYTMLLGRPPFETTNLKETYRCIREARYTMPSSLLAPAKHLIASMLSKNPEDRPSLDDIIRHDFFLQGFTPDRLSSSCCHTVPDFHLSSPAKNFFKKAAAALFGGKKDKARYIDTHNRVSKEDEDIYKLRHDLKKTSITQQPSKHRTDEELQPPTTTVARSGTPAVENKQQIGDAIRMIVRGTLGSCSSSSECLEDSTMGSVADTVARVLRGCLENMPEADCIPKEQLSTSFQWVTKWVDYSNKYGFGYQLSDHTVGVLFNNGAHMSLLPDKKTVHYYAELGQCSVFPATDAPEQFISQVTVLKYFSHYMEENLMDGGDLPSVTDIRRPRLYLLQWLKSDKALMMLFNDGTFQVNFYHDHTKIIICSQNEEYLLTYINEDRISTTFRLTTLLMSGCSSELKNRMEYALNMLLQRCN

[20] = Effect on Itgax gene expression in 5XFAD mouse hippocampus at 1200 ppm administered as rodent chow starting from 1.5 months and measured after 7 months by RNA-Seq analysis (reference value: 2.202 to 4.490 RPKM); format: functional; conditions: route po, time 5.5 months, 4015 h
[21] = Drug concentration in mouse plasma at 300 ppm administered as rodent chow for 14 days; format: ADME, cell-free; conditions: route po, time 14 day
[22] = biological target: Phosphatidylinositol 4,5-bisphosphate 3-kinase catalytic subunit gamma isoform (Homo sapiens, UniProt P48736); assay: Inhibition of PIK3CG (unknown origin)
Phosphatidylinositol 4,5-bisphosphate 3-kinase catalytic subunit gamma isoform, sequence (P48736 whole entry, canonical isoform): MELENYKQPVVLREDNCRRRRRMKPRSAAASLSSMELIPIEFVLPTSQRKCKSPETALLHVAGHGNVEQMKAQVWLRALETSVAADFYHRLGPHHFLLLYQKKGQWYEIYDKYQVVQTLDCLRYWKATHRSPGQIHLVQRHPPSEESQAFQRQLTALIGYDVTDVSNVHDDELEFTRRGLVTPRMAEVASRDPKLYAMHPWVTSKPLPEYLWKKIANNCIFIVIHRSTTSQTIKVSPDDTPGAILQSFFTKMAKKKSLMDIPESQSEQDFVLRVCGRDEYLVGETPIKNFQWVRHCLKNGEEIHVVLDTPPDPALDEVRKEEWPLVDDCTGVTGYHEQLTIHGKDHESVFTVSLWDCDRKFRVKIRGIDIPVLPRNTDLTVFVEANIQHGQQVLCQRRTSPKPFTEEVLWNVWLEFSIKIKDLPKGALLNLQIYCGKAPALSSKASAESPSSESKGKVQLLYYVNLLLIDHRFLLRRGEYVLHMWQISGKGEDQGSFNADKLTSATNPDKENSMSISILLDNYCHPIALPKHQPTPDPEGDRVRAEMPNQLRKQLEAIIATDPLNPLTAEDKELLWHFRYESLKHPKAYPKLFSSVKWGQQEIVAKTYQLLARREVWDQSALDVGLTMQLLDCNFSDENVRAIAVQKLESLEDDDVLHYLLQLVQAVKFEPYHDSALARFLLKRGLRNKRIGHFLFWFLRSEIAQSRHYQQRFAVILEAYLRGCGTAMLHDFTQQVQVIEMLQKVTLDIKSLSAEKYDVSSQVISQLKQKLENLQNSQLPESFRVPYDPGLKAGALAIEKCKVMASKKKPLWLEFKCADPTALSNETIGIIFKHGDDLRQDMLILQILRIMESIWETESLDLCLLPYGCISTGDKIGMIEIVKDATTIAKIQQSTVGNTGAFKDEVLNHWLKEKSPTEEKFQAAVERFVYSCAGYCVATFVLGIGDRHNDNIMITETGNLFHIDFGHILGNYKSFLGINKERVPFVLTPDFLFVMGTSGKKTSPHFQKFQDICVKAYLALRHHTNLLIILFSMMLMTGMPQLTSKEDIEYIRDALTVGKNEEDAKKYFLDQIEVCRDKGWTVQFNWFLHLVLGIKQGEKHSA

CDK7/Cyclin H/MNAT1 = CDK7/Cyclin H/MNAT1 (Homo sapiens, UniProt P50613); assay: Inhibition of CDK7/CyclinH/MNAT1 (unknown origin); format: protein-complex assay
CDK7/Cyclin H/MNAT1, sequence (P51946 whole entry): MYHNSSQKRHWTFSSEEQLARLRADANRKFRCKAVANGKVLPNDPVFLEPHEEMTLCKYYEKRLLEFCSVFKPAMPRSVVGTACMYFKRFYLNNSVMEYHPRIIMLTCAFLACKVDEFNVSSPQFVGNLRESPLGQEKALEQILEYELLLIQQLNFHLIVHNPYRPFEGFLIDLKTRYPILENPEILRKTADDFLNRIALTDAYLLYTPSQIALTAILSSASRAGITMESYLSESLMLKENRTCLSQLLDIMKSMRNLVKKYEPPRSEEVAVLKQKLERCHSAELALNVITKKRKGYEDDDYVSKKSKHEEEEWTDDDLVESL
CDK7/Cyclin H/MNAT1, sequence (P50613 whole entry): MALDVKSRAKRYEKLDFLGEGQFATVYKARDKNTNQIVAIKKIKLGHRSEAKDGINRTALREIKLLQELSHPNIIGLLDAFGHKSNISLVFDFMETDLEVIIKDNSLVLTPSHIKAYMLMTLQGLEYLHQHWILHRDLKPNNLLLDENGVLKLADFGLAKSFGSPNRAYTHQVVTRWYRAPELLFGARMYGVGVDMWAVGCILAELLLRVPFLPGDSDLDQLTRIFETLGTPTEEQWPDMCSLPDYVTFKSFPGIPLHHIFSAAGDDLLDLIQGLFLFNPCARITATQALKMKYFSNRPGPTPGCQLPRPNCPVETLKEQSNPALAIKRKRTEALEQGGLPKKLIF
CDK7/Cyclin H/MNAT1, sequence (P51948 whole entry, further chain): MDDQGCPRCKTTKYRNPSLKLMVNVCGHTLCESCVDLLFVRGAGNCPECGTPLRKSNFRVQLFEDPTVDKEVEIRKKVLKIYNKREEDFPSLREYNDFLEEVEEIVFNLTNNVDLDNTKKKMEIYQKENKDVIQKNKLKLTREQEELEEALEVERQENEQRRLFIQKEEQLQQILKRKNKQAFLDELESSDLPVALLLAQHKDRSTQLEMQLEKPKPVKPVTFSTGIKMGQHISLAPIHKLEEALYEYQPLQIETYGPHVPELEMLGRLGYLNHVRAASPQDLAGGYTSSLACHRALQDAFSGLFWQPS

[23] = Prevention of Dusp5 gene downregulation in 5XFAD mouse hippocampus assessed as percent change in Reads Per kilo base per Million mapped reads at 1200 ppm administered as rodent chow starting from 1.5 months and measured after 7 months by RNA-Seq analysis (reference value: 41.082 to 74.744 %); format: functional; conditions: route po, time 5.5 months, 4015 h
[24] = Effect on Cx3cr1 gene expression in wild type mouse cortex at 1200 ppm administered as rodent chow starting from 1.5 months and measured after 7 months by RNA-Seq analysis (reference value: 9.334 to 12.119); format: functional; conditions: route po, time 5.5 months, 4015 h
[25] = Effect on ccl6 gene expression in 5XFAD mouse cortex at 1200 ppm administered as rodent chow starting from 1.5 months and measured after 7 months by RNA-Seq analysis (reference value: 4.103 to 8.161 RPKM); format: functional; conditions: route po, time 5.5 months, 4015 h

COc1ncc(F)cc1CNc1ccc(Cc2c[nH]c3ncc(C)cc23)c(F)n1 [PLX-5622] showed an Activity [1] of 0 RPKM, an IC50 [2] greater than 1000 nM and a Vd [3] of 1 L/kg. It also gave an IC50 [4] greater than 1000 nM, an IC50 [5] greater than 1000 nM and an AUC(0-inf) [6] of 15500 ng·h/mL. For the same compound, the Time [7] was 12.7 s, the IC50 [8] was greater than 1000 nM and the Activity (Mus musculus [9]) was “inactive”. The Activity (Mus musculus [10]) was 10, the IC50 [11] was greater than 1000 nM and the AUC(0-inf) [12] was 96500 ng·h/mL. For the same compound, the IC50 [13] was greater than 1000 nM, the IC50 [14] was greater than 1000 nM and the Activity [15] was 0 RPKM. The Activity (Mus musculus [16]) was 56.036%, the Activity [17] was 0.086 RPKM and the IC50 [18] was greater than 1000 nM. The IC50 [19] was greater than 1000 nM, the Activity [20] was 0.155 RPKM and the concentration at 336 h [21] was 4340 ng/mL. It also gave an IC50 [22] greater than 1000 nM, an IC50 (CDK7/Cyclin H/MNAT1) greater than 1000 nM and an Activity [23] of 83.733%. It also gave an Activity [24] of 0 RPKM and an Activity [25] of 0.241 RPKM.
